Results from ChEMBL document CHEMBL1144922 (J Med Chem, 2003).

Experiments:
MT2 [1] = test: Anti-HIV activity based on inhibition of HIV-1 induced cytopathogenicity in MT-2 cells.; format: functional, cell-based; conditions: Homo sapiens
Summary of the method: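 IC50 from inhibition of HIV-induced cytopathic effect in MT-2 cells. Values with SD are means of at least three independent experiments; values without SD come from a single experiment.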

[2] = system: Human immunodeficiency virus; test: Inhibitory activity against wild type strain,HIV104pre.; format: functional, organism-based; conditions: Human immunodeficiency virus 1
Summary of the method: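 Activity against the wild-type strain HIV104pre was read as inhibition of HIV p24 antigen expression in peripheral blood mononuclear cells (PBMC).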

[3] = Selectivity index was determined as ratio of reduction of the viability of mock-infected MT-2 cells/inhibition of HIV-1 induced cytopathogenicity in MT-2 cells.; format: functional, MT2
[4] = system: Human immunodeficiency virus 1; test: Anti-HIV activity against multidrug resistant HIV JSL strain by inhibition of HIV p24 antigen expression in peripheral blood mononuclear cells(PBMC); format: functional, organism-based
Summary of the method: (§1)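 Read-out was HIV p24 antigen expression in peripheral blood mononuclear cells infected with multidrug-resistant HIV-1. Values with standard deviation are means of at least three experiments, and values without one come from a single experiment. Wild-type strain HIV104pre was the reference. Protease amino acid substitutions of each strain were characterised.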

[5] = system: Human immunodeficiency virus 1; test: Anti-HIV activity against multidrug resistant HIV TM strain by inhibition of HIV p24 antigen expression in peripheral blood mononuclear cells(PBMC); format: functional, organism-based; summary of the method: as §1
[6] = system: Human immunodeficiency virus 1; test: Anti-HIV activity against multidrug resistant HIV MM strain by inhibition of HIV p24 antigen expression in peripheral blood mononuclear cells(PBMC); format: functional, organism-based; summary of the method: as §1
MT2 [7] = test: Cytotoxicity based on reduction of the viability of mock-infected MT-2 cells.; format: functional; conditions: Homo sapiens
Summary of the method: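 CC50 taken as the concentration reducing the viability of mock-infected (uninfected) MT-2 cells. Values with SD are means of at least three independent experiments; values without SD come from a single experiment.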

[8] = biological target: Human immunodeficiency virus type 1 protease (Human immunodeficiency virus 1, UniProt Q72874); test: Inhibitory activity against HIV-1 protease
Summary of the method: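 Ki against HIV-1 protease. Enzyme reaction rate was obtained by SELDI-MS quantitation of the remaining parent peptide substrate.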

SMILES | IC50 (MT2 [1]) | IC50 [2] | SI [3] | IC50 [4] | IC50 [5] | IC50 [6] | CC50 (MT2 [7]) | Ki [8]
CC(C)(C)NC(=O)[C@@H]1C[C@@H]2CCCC[C@@H]2CN1C[C@@H](O)[C@H](Cc1ccccc1)NC(=O)[C@@H](C[S+]([O-])c1ccc2ccccc2c1)NS(C)(=O)=O (some centres not stated) | 9.5 nM | 15 nM | 410 | 220 nM | 34 nM | 32 nM | 3900 nM | 0.12 nM
CC(C)CN(C[C@@H](O)[C@@H](/C=C/[C@@H](C[S+]([O-])c1ccc2ccccc2c1)NS(C)(=O)=O)Cc1ccccc1)S(=O)(=O)c1ccc(N)cc1 (some centres not stated) | 160 nM | 180 nM | 58 | 340 nM | > 1000 nM | 520 nM | 8000 nM | 0.38 nM
CC(C)(C)NC(=O)[C@@H]1C[C@@H]2CCCC[C@@H]2CN1CC(O)[C@@H](/C=C/[C@@H](C[S+]([O-])c1ccc2ccccc2c1)NS(C)(=O)=O)Cc1ccccc1 (some centres not stated) | > 1000 nM |  |  |  |  |  |  | 
CC(C)CN(C[C@H](O)[C@@H](/C=C/[C@@H](C[S+]([O-])c1ccc2ccccc2c1)NS(C)(=O)=O)Cc1ccccc1)S(=O)(=O)c1ccc(N)cc1 (some centres not stated) | > 1000 nM |  |  |  |  |  |  | 
CC(C)CN(C[C@@H](O)[C@H](Cc1ccccc1)NC(=O)[C@@H](C[S+]([O-])c1ccc2ccccc2c1)NS(C)(=O)=O)S(=O)(=O)c1ccc(N)cc1 (some centres not stated) | 66 nM | 31 nM | 500 | 25 nM | 43 nM | 36 nM | 33000 nM | 0.1 nM
CC(C)CN(C[C@@H](O)[C@H](Cc1ccccc1)NC(=O)O[C@H]1CCOC1)S(=O)(=O)c1ccc(N)cc1 | 36 nM | 20 nM |  | 800 nM | 480 nM | 530 nM | > 100000 nM | 
CC(C)(C)NC(=O)[C@@H]1C[C@@H]2CCCC[C@@H]2CN1C[C@@H](O)[C@H](Cc1ccccc1)NC(=O)[C@H](CC(N)=O)NC(=O)c1ccc2ccccc2n1 | 17 nM | 19 nM |  |  |  |  | 11000 nM | 
Cc1cn([C@H]2C[C@H](N=[N+]=[N-])[C@@H](CO)O2)c(=O)[nH]c1=O [ZIDOVUDINE] | 27 nM | 2.5 nM |  | 64 nM | 43 nM | 37 nM | > 100000 nM | 
CC(C)(C)NC(=O)[C@@H]1C[C@@H]2CCCC[C@@H]2CN1CC(O)[C@@H](/C=C/[C@@H](CS(=O)(=O)c1ccc2ccccc2c1)NS(C)(=O)=O)Cc1ccccc1 (some centres not stated) | > 1000 nM |  |  |  |  |  |  | 
